Experimental data: ChEMBL document CHEMBL1144042, “Cytotoxic simplified tubulysin analogues” (J Med Chem, 2008)

Key:
1A9 = test: Cytotoxicity against human 1A9 cells; assay type: functional, cell-based
[1] = Inhibition of rat brain tubulin polymerization
In short: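 Rat brain tubulin (10 µM) mixed on ice with test compound at 0.5, 1, 2 and 4 µM in 0.8 M sodium glutamate, pH 6.6, with 0.4 mM GTP. Samples then warmed to 33 °C. Polymerization followed over time as optical density at 350 nm. IC50 taken from the concentration series.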

HCT-15 = test: Anticancer activity against multidrug-resistant human HCT15 cells; assay type: functional
[2] = Anticancer activity against multidrug-resistant human KBV1 cells; assay type: functional, cell-based; details: KB-V1

SMILES	IC50 (1A9)	also measured
CCC(C)[C@H](NC(=O)[C@H]1CCCN1C)C(=O)N[C@H](CC(=O)c1nc(C(=O)N[C@@H](Cc2ccccc2)C[C@H](C)C(=O)O)cs1)C(C)C (single isomer, unassigned)	0.8 µM	IC50 [1]: 1 µM
CCC(C)[C@H](NC(=O)[C@H]1CCCN1)C(=O)N[C@H](CC(=O)c1nc(C(=O)N[C@@H](Cc2ccccc2)C[C@H](C)C(=O)O)cs1)C(C)C (single isomer, unassigned)	> 33 µM	
CCC(C)[C@H](NC(=O)[C@@H]1CCCN1)C(=O)N[C@H](CC(=O)c1nc(C(=O)N[C@@H](Cc2ccccc2)C[C@H](C)C(=O)O)cs1)C(C)C (single isomer, unassigned)	> 33 µM	
CC[C@@H](C)[C@H](NC(=O)[C@H]1CCCCN1C)C(=O)N(COC(=O)CC(C)C)[C@H](C[C@@H](OC(C)=O)c1nc(C(=O)N[C@@H](Cc2ccc(O)cc2)C[C@H](C)C(=O)O)cs1)C(C)C [TUBULYSIN A]		GI50 (HCT-15): 0.00012 µM
CCC(C)[C@H](NC(=O)[C@H]1CCCCN1C)C(=O)N(COC(=O)CC(C)C)[C@H](C[C@@H](OC(C)=O)c1nc(C(=O)N[C@@H](Cc2ccccc2)C[C@H](C)C(=O)O)cs1)C(C)C (single isomer, unassigned) [TUBULYSIN D]		IC50 [2]: 0.00031 µM
COc1cc([C@@H]2c3cc4c(cc3[C@H](O)[C@H]3COC(=O)[C@H]23)OCO4)cc(OC)c1OC [PODOFILOX]	0.003 µM	
CC[C@@H](C)[C@H](NC(=O)[C@@H]1CCCCN1)C(=O)N[C@H](CC(=O)c1nc(C(=O)N[C@@H](Cc2ccccc2)C[C@H](C)C(=O)O)cs1)C(C)C	24 µM	
CC[C@@H](C)[C@H](NC(=O)[C@H]1CCCCN1)C(=O)N[C@H](CC(=O)c1nc(C(=O)N[C@@H](Cc2ccccc2)C[C@H](C)C(=O)O)cs1)C(C)C	23 µM	
CCC(C)[C@H](NC(=O)[C@@H]1CCCCN1C)C(=O)N[C@H](CC(=O)c1nc(C(=O)N[C@@H](Cc2ccccc2)C[C@H](C)C(=O)O)cs1)C(C)C (single isomer, unassigned)	25 µM	
CCC(C)[C@H](NC(=O)[C@@H]1CCCN1C)C(=O)N[C@H](CC(=O)c1nc(C(=O)N[C@@H](Cc2ccccc2)C[C@H](C)C(=O)O)cs1)C(C)C (single isomer, unassigned)	18 µM	
CCC(C)[C@H](NC(=O)[C@H]1CCCCN1C)C(=O)N[C@H](CC(=O)c1nc(C(=O)N[C@@H](Cc2ccccc2)C[C@H](C)C(=O)O)cs1)C(C)C (single isomer, unassigned)	0.2 µM	IC50 [1]: 1.8 µM
CN[C@H](C(=O)N[C@H](C(=O)N(C)[C@H](/C=C(\C)C(=O)O)C(C)C)C(C)(C)C)C(C)(C)c1ccccc1 [TALTOBULIN]	3e-05 µM	IC50 [1]: 1 µM
